Columns and labels:
[1] = HPLC capacity factor (k'); format: ADME
[2] = biological target: Adenosine receptor A2a (Canis lupus familiaris) (UniProt P11617); test: Molar potency ratio was evaluated
Albumin = Albumin (Bos taurus, UniProt P02769); test: Serum albumin binding; conditions: cattle
Method in brief: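 Affinity for bovine serum albumin measured by Hummel–Dreyer method adapted for HPLC. Samples of BSA (0.25–2 g/dL) with 25 μM analogue in 0.1 M NaH2PO4, pH 7.4, were applied to an Aquapore OH-100 column equilibrated with 25 μM analogue in the same buffer. Effluent absorbance was read at 254 nm. Duplicate estimates were made at each of two BSA concentrations, usually 1 and 2 g/dL.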

[3] = Ionisation constant (pKa); format: physicochemical

Albumin, sequence (P02769 whole entry): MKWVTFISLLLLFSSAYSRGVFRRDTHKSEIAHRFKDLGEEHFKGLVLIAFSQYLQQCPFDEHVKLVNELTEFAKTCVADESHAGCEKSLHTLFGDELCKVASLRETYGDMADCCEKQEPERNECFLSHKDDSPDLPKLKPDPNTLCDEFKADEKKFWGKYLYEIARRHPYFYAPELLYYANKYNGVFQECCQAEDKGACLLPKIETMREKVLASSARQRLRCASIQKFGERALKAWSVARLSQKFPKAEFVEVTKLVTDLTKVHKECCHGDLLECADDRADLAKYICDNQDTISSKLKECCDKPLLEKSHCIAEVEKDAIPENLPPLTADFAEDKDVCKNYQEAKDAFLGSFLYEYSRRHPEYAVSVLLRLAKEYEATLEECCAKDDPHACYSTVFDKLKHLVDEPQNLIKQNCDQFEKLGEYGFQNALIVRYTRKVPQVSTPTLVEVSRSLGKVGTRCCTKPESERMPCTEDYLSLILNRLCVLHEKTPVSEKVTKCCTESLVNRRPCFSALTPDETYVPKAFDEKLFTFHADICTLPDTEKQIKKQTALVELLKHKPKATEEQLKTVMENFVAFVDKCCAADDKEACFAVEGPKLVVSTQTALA
Adenosine receptor A2a (Canis lupus familiaris), sequence (P11617 whole entry, looked up): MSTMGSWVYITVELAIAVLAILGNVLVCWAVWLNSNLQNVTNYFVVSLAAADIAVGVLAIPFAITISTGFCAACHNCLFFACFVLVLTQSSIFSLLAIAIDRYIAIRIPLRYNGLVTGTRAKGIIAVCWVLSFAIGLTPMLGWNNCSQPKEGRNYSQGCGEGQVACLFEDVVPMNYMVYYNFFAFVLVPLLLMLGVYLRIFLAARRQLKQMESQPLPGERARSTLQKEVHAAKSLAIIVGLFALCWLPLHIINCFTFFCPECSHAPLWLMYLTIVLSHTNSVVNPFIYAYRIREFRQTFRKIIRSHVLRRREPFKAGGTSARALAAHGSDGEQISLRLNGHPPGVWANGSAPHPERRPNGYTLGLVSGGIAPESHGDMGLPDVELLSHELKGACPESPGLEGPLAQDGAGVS

OC[C@H]1OC(n2cnc3c(NCC(O)c4ccccc4)ncnc32)[C@H](O)[C@@H]1O (some centres undefined)
k' [1]: 0.79
MPR [2]: 1.4

OC[C@H]1O[C@@H](n2cnc3c(NC4CC5CCC4C5)ncnc32)[C@H](O)[C@@H]1O (stereo in doubt; 58) [listing 1 of 2 here]
k' [1]: 2.64
Amount bound (Albumin): 2.09 M/g

CC(C)C(Nc1ncnc2c1ncn2C1O[C@H](CO)[C@@H](O)[C@H]1O)C(C)C (some centres undefined)
k' [1]: 1
MPR [2]: 0.75
Amount bound (Albumin): 2.97 M/g

CCCC(C)Nc1ncnc2c1ncn2C1O[C@H](CO)[C@@H](O)[C@H]1O (some centres undefined)
k' [1]: 2.38
MPR [2]: 1.1

NCCNc1ncnc2c1ncn2C1O[C@H](CO)[C@@H](O)[C@H]1O (some centres undefined)
k' [1]: 0.11
MPR [2]: 0.072

OC[C@H]1O[C@@H](n2cnc3c(N[C@H]4C[C@@H]4c4ccccc4)ncnc32)[C@H](O)[C@@H]1O
k' [1]: 2.36
MPR [2]: 0.7

CCCNc1ncnc2c1ncn2C1O[C@H](CO)[C@@H](O)[C@H]1O (some centres undefined)
k' [1]: 0.57
MPR [2]: 0.64

C[C@@H](Nc1ncnc2c1ncn2[C@@H]1O[C@H](CO)[C@@H](O)[C@H]1O)c1ccccc1
k' [1]: 1.64
MPR [2]: 0.52
pKa [3]: 3.3

OC[C@H]1O[C@@H](n2cnc3cncnc32)[C@H](O)[C@@H]1O
MPR [2]: 0.023

OC[C@H]1OC(n2cnc3c(NCC4CC4)ncnc32)[C@H](O)[C@@H]1O (some centres undefined)
k' [1]: 0.71
MPR [2]: 0.58

CCNc1ncnc2c1ncn2C1O[C@H](CO)[C@@H](O)[C@H]1O (some centres undefined)
k' [1]: 0.29
MPR [2]: 0.15

C[C@H](Nc1ncnc2c1ncn2[C@@H]1O[C@H](CO)[C@@H](O)[C@H]1O)c1ccccc1
k' [1]: 1.89
MPR [2]: 0.2

OC[C@H]1OC(n2cnc3c(NC(Cc4ccccc4)Cc4ccccc4)ncnc32)[C@H](O)[C@@H]1O (some centres undefined)
k' [1]: 14.83
MPR [2]: 0.33

OCCNc1ncnc2c1ncn2C1O[C@H](CO)[C@@H](O)[C@H]1O (some centres undefined)
k' [1]: 0.14
MPR [2]: 0.14
Amount bound (Albumin): 0.53 M/g

C[C@H](Cc1ccccc1)Nc1ncnc2c1ncn2[C@@H]1O[C@H](CO)[C@@H](O)[C@H]1O [(R)-PIA]
k' [1]: 2.57
pKa [3]: 3.4

CC(C)Nc1ncnc2c1ncn2[C@@H]1O[C@H](CO)[C@@H](O)[C@H]1O
k' [1]: 0.54
MPR [2]: 0.71
Amount bound (Albumin): 0.41 M/g

C#CCNc1ncnc2c1ncn2C1O[C@H](CO)[C@@H](O)[C@H]1O (some centres undefined)
k' [1]: 0.21
MPR [2]: 0.23

OC[C@H]1O[C@@H](n2cnc3c(NC4CC4)ncnc32)[C@H](O)[C@@H]1O
k' [1]: 0.2
MPR [2]: 0.38

NNc1ncnc2c1ncn2[C@@H]1O[C@H](CO)[C@@H](O)[C@H]1O
k' [1]: 0.14
MPR [2]: 0.046

CNc1ncnc2c1ncn2[C@@H]1O[C@H](CO)[C@@H](O)[C@H]1O
k' [1]: 0.07
MPR [2]: 0.05

CCCC(CCC)Nc1ncnc2c1ncn2C1O[C@H](CO)[C@@H](O)[C@H]1O (some centres undefined)
k' [1]: 5.57
MPR [2]: 0.81
Amount bound (Albumin): 7.1 M/g

CC(CC1CCCCC1)Nc1ncnc2c1ncn2C1O[C@H](CO)[C@@H](O)[C@H]1O (some centres undefined)
k' [1]: 8.92
MPR [2]: 0.15
Amount bound (Albumin): 19.3 M/g

CN(Nc1ncnc2c1ncn2C1O[C@H](CO)[C@@H](O)[C@H]1O)c1ccccc1 (some centres undefined)
k' [1]: 0.93
MPR [2]: 1.8

CC(C)(Cc1ccccc1)Nc1ncnc2c1ncn2C1O[C@H](CO)[C@@H](O)[C@H]1O (some centres undefined)
k' [1]: 7.43
MPR [2]: 0.011

C[C@@H](Nc1ncnc2c1ncn2[C@@H]1O[C@H](CO)[C@@H](O)[C@H]1O)[C@H](O)c1ccccc1
k' [1]: 0.96
MPR [2]: 1.8

CC(C)(C)CNc1ncnc2c1ncn2C1O[C@H](CO)[C@@H](O)[C@H]1O (some centres undefined)
k' [1]: 2.5
MPR [2]: 0.064

Cc1ncnc2c1ncn2[C@@H]1O[C@H](CO)[C@@H](O)[C@H]1O
MPR [2]: 0.007

OC[C@H]1O[C@@H](n2cnc3c(N[C@@H]4C[C@H]4c4ccccc4)ncnc32)[C@H](O)[C@@H]1O
k' [1]: 2.43
MPR [2]: 0.31

CC(C)(C)CCNc1ncnc2c1ncn2C1O[C@H](CO)[C@@H](O)[C@H]1O (some centres undefined)
k' [1]: 4.71
MPR [2]: 0.084

CCCCNc1ncnc2c1ncn2[C@@H]1O[C@H](CO)[C@@H](O)[C@H]1O
k' [1]: 1.59
MPR [2]: 0.38
Amount bound (Albumin): 1.06 M/g

OC[C@H]1O[C@@H](n2cnc3c(Cl)ncnc32)[C@H](O)[C@@H]1O
MPR [2]: 0.023

CCC(CNc1ncnc2c1ncn2C1O[C@H](CO)[C@@H](O)[C@H]1O)c1ccccc1 (some centres undefined)
k' [1]: 5.89
MPR [2]: 3.3

CCCCC(C)Nc1ncnc2c1ncn2C1O[C@H](CO)[C@@H](O)[C@H]1O (some centres undefined)
k' [1]: 4.46
MPR [2]: 0.56

CCC(CC)Nc1ncnc2c1ncn2C1O[C@H](CO)[C@@H](O)[C@H]1O (some centres undefined)
k' [1]: 1.64
MPR [2]: 4
Amount bound (Albumin): 0.78 M/g
pKa [3]: 3.3

OC[C@H]1O[C@@H](n2cnc3c(NC4CC5CCC4C5)ncnc32)[C@H](O)[C@@H]1O (stereo in doubt; 58) [listing 2 of 2 here]
MPR [2]: 0.55

OC[C@H]1O[C@@H](n2cnc3/c(=N\O)[nH]cnc32)[C@H](O)[C@@H]1O
MPR [2]: 0.16

OC[C@H]1OC(n2cnc3c(NC(C4CC4)C4CC4)ncnc32)[C@H](O)[C@@H]1O (some centres undefined)
k' [1]: 2.68
MPR [2]: 1.5

C[C@H](CCc1ccccc1)Nc1ncnc2c1ncn2[C@@H]1O[C@H](CO)[C@@H](O)[C@H]1O
k' [1]: 6.11
MPR [2]: 0.19

C[C@@H](Nc1ncnc2c1ncn2[C@@H]1O[C@H](CO)[C@@H](O)[C@H]1O)[C@@H](O)c1ccccc1
k' [1]: 1.32
MPR [2]: 2.9

OC[C@H]1O[C@@H](n2cnc3c(NC4C5CCC4CC5)ncnc32)[C@H](O)[C@@H]1O (some centres undefined)
k' [1]: 3.5
MPR [2]: 0.39

CC[C@@H](C)Nc1ncnc2c1ncn2[C@@H]1O[C@H](CO)[C@@H](O)[C@H]1O
k' [1]: 0.89
MPR [2]: 0.88
Amount bound (Albumin): 0.36 M/g
pKa [3]: 3.7

CCCCCCNc1ncnc2c1ncn2C1O[C@H](CO)[C@@H](O)[C@H]1O (some centres undefined)
k' [1]: 5.88
MPR [2]: 0.2

C[C@H](CNc1ncnc2c1ncn2[C@@H]1O[C@H](CO)[C@@H](O)[C@H]1O)c1ccccc1
k' [1]: 3
MPR [2]: 3

CCCCCC(C)Nc1ncnc2c1ncn2C1O[C@H](CO)[C@@H](O)[C@H]1O (some centres undefined)
k' [1]: 8.54
MPR [2]: 0.31

OC[C@H]1O[C@@H](n2cnc3c(NC4CCC4)ncnc32)[C@H](O)[C@@H]1O
k' [1]: 0.2
MPR [2]: 1.6

OC[C@H]1O[C@@H](n2cnc3c(NCCc4ccccc4)ncnc32)[C@H](O)[C@@H]1O
k' [1]: 1.77
MPR [2]: 2
pKa [3]: 3.6

COc1ncnc2c1ncn2[C@@H]1O[C@H](CO)[C@@H](O)[C@@H]1O
k' [1]: 0.16
MPR [2]: 0.004

OC[C@H]1O[C@@H](n2cnc3c(NC4CCCCCC4)ncnc32)[C@H](O)[C@@H]1O
k' [1]: 4.04
MPR [2]: 0.18
Amount bound (Albumin): 3.4 M/g

OC[C@H]1O[C@@H](n2cnc3c(NC4CC5CCC4C5)ncnc32)[C@H](O)[C@@H]1O (stereo in doubt; 57) [listing 1 of 2 here]
MPR [2]: 0.54

OC[C@H]1OC(n2cnc3c(NCCC4CCCCC4)ncnc32)[C@H](O)[C@@H]1O (some centres undefined)
k' [1]: 8.92
MPR [2]: 0.04

OC[C@H]1OC(n2cnc3c(NCC4CCCCC4)ncnc32)[C@H](O)[C@@H]1O (some centres undefined)
k' [1]: 4.67
MPR [2]: 0.14
Amount bound (Albumin): 7.1 M/g

CCCCCCC(C)Nc1ncnc2c1ncn2C1O[C@H](CO)[C@@H](O)[C@H]1O (some centres undefined)
k' [1]: 16.88
MPR [2]: 0.052

CCCCCNc1ncnc2c1ncn2[C@@H]1O[C@H](CO)[C@@H](O)[C@H]1O
k' [1]: 3.08
MPR [2]: 0.36

CC1(Nc2ncnc3c2ncn3C2O[C@H](CO)[C@@H](O)[C@H]2O)CCCC1 (some centres undefined)
k' [1]: 5.02
MPR [2]: 0.033

C[C@@H](CO)Nc1ncnc2c1ncn2C1O[C@H](CO)[C@@H](O)[C@H]1O (some centres undefined)
k' [1]: 0.28
MPR [2]: 0.098

C=CCNc1ncnc2c1ncn2[C@@H]1O[C@H](CO)[C@@H](O)[C@H]1O
k' [1]: 0.36
MPR [2]: 0.23

CC[C@@H](CO)Nc1ncnc2c1ncn2[C@@H]1O[C@H](CO)[C@@H](O)[C@H]1O
k' [1]: 0.52
MPR [2]: 0.12

OC[C@H]1O[C@@H](n2cnc3c(NC4CCCCC4)ncnc32)[C@H](O)[C@@H]1O
k' [1]: 2.12
Amount bound (Albumin): 1.3 M/g

OC[C@H]1O[C@@H](n2cnc3/c(=N\OCc4ccccc4)[nH]cnc32)[C@H](O)[C@@H]1O
k' [1]: 1.04
MPR [2]: 0.42

C[C@@H](CNc1ncnc2c1ncn2[C@@H]1O[C@H](CO)[C@@H](O)[C@H]1O)c1ccccc1
k' [1]: 2.89
MPR [2]: 2.4

CN(C)c1ncnc2c1ncn2[C@@H]1O[C@H](CO)[C@@H](O)[C@H]1O
MPR [2]: 0.001

OC[C@H]1O[C@@H](n2cnc3c(NC4CCCC4)ncnc32)[C@H](O)[C@@H]1O [N6-CYCLOPENTYLADENOSINE]
k' [1]: 1.25
MPR [2]: 1.8

OC[C@H]1O[C@@H](n2cnc3c(NC4CC5CCC4C5)ncnc32)[C@H](O)[C@@H]1O (stereo in doubt; 57) [listing 2 of 2 here]
k' [1]: 2.63

CC[C@H](C)Nc1ncnc2c1ncn2C1O[C@H](CO)[C@@H](O)[C@H]1O (single isomer, unassigned)
k' [1]: 0.96
MPR [2]: 2.6
Amount bound (Albumin): 0.53 M/g

CC[C@H](CO)Nc1ncnc2c1ncn2[C@@H]1O[C@H](CO)[C@@H](O)[C@H]1O
k' [1]: 0.4
MPR [2]: 0.77

OC[C@H]1O[C@@H](n2cnc3c(NO)ncnc32)[C@H](O)[C@@H]1O
k' [1]: 0.16

C[C@@H](CCc1ccccc1)Nc1ncnc2c1ncn2[C@@H]1O[C@H](CO)[C@@H](O)[C@H]1O
k' [1]: 6.47
MPR [2]: 0.05

CC(C)CNc1ncnc2c1ncn2C1O[C@H](CO)[C@@H](O)[C@H]1O (some centres undefined)
k' [1]: 1
MPR [2]: 0.75
Amount bound (Albumin): 0.74 M/g

C[C@@H](Cc1ccccc1)Nc1ncnc2c1ncn2[C@@H]1OC(CO)[C@@H](O)[C@H]1O (single isomer, unassigned)
k' [1]: 2.61
